Shown are actives, neighbours in structure and some others; about 4.2% of the full set was active somewhere.
XBP1 UPR activ: adaptive UPR (XBP1) activation. CHO-XBP1 luciferase reporter, IRE1-XBP1 UPR activation, luminescence; percent of tunicamycin response, DMSO as zero. activation, % at 20 µM. 0.33% of 330,000 active;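 active = versus positive control, 20 µM dose yields 30% or more activation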;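 note: 100% = tunicamycin at 10 µg/mL and 0% = DMSO only wells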
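Test system: CHO-XBP1 luciferase reporter cells | Buffer or medium: Serum-containing F12 medium, 10% FBS | Schedule: 6 h compound exposure at 37 °C, 5% CO2 | Detection: Steady-Glo luciferase glow luminescence, 10 min after reagent addition | Read-out basis: Activation, % of tunicamycin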
UPR CHOP act: activators of apoptotic arm of unfolded protein response (CHOP); CHO-CHOP luciferase reporter, UPR activation, luminescence; percent of tunicamycin response over DMSO baseline; 0.34% of 330,000 active; activation, % at 10 µM;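 active = at 10 µM dose, activation of 40% or more, normalized to positive control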;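 note: 100% = tunicamycin at 10 µg/mL and 0% = DMSO alone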
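System: CHO CHOP reporter cells. Amount: 500 cells per well. Buffer or medium: F12 medium, 10% FBS. Compound dosing: one dose, 10 µM in 0.5% DMSO. Incubation: 6 h compound exposure at 37 °C after overnight seeding. Technique: Steady-Glo luciferase luminescence. Benchmarks: tunicamycin and DMSO controls.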
ANO1 block: inhibitors of mouse TMEM16A calcium-activated chloride channel; Q8BHY3; HEK293 TMEM16A/YFP iodide influx fluorescence, ionomycin; normalized B-score (activity score, 25-100; higher = stronger inhibition) at 10 µM; 1.2% of 310,000 active;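 active = ratio plate-corrected score three or more library SD toward inhibition, starting fluorescence score within five deviations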;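 note: score derived from kinetic fluorescence span divided by baseline fluorescence per well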
Target sequence (Q8BHY3 whole entry, looked up): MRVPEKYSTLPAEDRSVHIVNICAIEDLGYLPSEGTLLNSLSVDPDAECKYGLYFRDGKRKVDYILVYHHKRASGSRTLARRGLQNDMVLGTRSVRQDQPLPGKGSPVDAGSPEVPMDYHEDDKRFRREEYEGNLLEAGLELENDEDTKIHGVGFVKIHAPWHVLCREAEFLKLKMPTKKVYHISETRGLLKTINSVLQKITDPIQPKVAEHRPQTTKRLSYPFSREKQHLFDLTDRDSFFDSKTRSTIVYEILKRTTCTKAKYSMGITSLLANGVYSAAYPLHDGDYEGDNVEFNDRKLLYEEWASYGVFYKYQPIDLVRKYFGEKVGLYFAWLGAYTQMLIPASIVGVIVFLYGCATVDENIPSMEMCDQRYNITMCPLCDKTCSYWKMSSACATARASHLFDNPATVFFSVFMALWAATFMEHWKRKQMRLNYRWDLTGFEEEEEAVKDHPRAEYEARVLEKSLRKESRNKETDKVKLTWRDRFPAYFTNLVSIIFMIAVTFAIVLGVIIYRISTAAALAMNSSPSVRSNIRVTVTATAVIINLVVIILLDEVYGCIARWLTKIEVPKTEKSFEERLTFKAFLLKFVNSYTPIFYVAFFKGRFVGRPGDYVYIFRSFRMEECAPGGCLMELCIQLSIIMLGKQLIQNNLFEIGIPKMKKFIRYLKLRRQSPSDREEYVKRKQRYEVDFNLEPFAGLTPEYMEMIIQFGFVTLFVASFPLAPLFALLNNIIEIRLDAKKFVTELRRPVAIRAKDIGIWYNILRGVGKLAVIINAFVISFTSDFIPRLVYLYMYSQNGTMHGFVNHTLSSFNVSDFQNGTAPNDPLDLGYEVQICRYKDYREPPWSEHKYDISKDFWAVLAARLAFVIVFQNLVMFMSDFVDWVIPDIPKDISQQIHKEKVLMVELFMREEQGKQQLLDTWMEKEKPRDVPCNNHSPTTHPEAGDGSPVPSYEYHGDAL
CHOP inhibitor: CHOP inhibition in unfolded protein response; 3.8% of 220,000 active; inhibition, % at 10 µM; CHO-K1 CHOP-promoter luciferase, tunicamycin-induced, 15-18 h;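 active = compounds that reduced the stress-induced luciferase reporter signal by more than about 70% of percent inhibition, limit read from the data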;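 note: 0% = tunicamycin plus vehicle and 100% = wells without tunicamycin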
Lipid droplet: hepatic lipid droplet formation modulation; AML12 mouse hepatocytes, oleate lipid droplets, BODIPY imaging; inhibition, % at 6.5 µM; 0.4% of 240,000 active; AID 1656;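 active = lipid droplet intensity inhibited by at least 50%, with more than 500 cells counted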
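Material – mouse AML12 hepatocyte cell line, fixed after treatment · Compound dosing – one dose, 6.5 µM compound · Times – compound with oleate, overnight · Measured by – Image-based BODIPY and DAPI two-channel analysis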
TMEM16A act: mouse TMEM16A channel activation, primary screen; Q8BHY3; HEK293 TMEM16A/YFP-H148Q/I152L, iodide quench fluorescence; hits give low values; B-score at 10 µM; 0.3% of 340,000 active; AID 623877;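 active = fluorescence-ratio B-score plate-corrected deviation score at least 3 library SD below zero, with starting fluorescence score within 5 deviations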;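 note: channel opened by trigger with iodide after compound preincubation; score built on the fluorescence ratio of max minus min over baseline; more negative score means more quench and so TMEM16A activation or potentiation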
* hit, by the source's call; i = inactive; · = not tested or not shown; ! = not active in a repeat.

SMILES	XBP1 UPR activ	UPR CHOP act	ANO1 block	CHOP inhibitor	Lipid droplet	TMEM16A act
COc1ccc(CNC(=O)CNS(=O)(=O)c2ccc(Cl)cc2)cc1	0	1	i	-9	-9	i
CCN(CC)N=Nc1ccc(S(N)(=O)=O)cc1	0	13	i	20	-7	-6.1*
COc1ccc(NS(=O)(=O)c2cc3c(cc2C)N(C(C)=O)CCO3)cc1OC	3	1	i	·	-4	i
CC(=O)N1CCc2c(sc(NC(=O)C3CCCCC3)c2C(N)=O)C1	2	1	i	·	-10	i
C=C1CCc2c([nH]c3ccc(OCC(C)C)cc23)C1=O	-3	-5	i	·	9	i
OCCN1CCN(C2CCC(c3ccc(F)cc3)c3ccc(F)cc32)CC1 (stereo not given)	1	1	i	·	·	i
COc1cc(CCC(=O)NCc2ccc(F)cc2)cc(OC)c1OC	0	-1	i	·	-1	i
O=[N+]([O-])c1ccc(N2CCN(c3ccccc3O)CC2)cc1	4	4	i	·	12	i
O=C(CN1CCN(c2ccccc2O)CC1)Nc1ccnn1C1CCCC1	1	1	·	·	·	i
CCOC(=O)N1CCN(C(=O)CSc2ccc(-c3cccc(OC)c3)nn2)CC1	-2	-1	i	77*	22	i
Brc1ccc(-c2csc(NNC3=NCCCCC3)n2)cc1	-1	1	i	-13	·	i
CCOc1c(OC(C)=O)ccc(/C=C2\N=C(SCC)SC2=O)c1[N+](=O)[O-]	-3	0	100*	10	·	i
S=c1[nH]nc(C2CCCCC2)n1/N=C/c1ccccc1Br	-4	-2	i	·	-9	i
COc1ccc(Cl)cc1NS(=O)(=O)c1cccc(C(=O)NC2CC2)c1	0	0	·	·	·	i
N/C(=N\OS(=O)(=O)c1ccc2ccccc2c1)c1ccccn1	·	·	·	32	1	-26*
CN(Cc1ccccc1)C(=O)NC1CCCCC1	-3	1	i	-8	-12	i
O=[N+]([O-])c1cc(S(=O)(=O)Nc2cccc(C(F)(F)F)c2)ccc1-n1nnc2ccccc21	4	-3	100*	-5	9	i
CN(CC(=O)Nc1ccccc1Cl)C(=O)Cn1cc(C(F)(F)F)ccc1=O	0	0	·	·	·	i
CSc1cccc(NC(=O)CN(Cc2ccc(Cl)cc2)S(C)(=O)=O)c1	-1	-1	i	93*	6	i
O=C(NCc1ccc2c(c1)OCO2)c1ccc(CS(=O)(=O)Cc2cccc(Cl)c2)o1	-2	-4	i	29	7	i
CCOC(=O)c1cc(-c2ccc(C)cc2)n(CCC(=O)NC(C)CC)c1C (stereo not given)	-1	0	i	31	0	i
O=C(Nc1nc2ccc(F)cc2s1)c1cccc(S(=O)(=O)N2CCc3ccccc32)c1	0	3	i	27	-2	i
C[n+]1c(-c2ccccc2)cc2c(=Cc3ccccc3)c3ccccc3n21	·	·	·	·	·	-10*
O=C(O)c1ccccc1NS(=O)(=O)c1cccc(NS(=O)(=O)c2cc(Br)ccc2Br)c1	-4	1	·	·	·	i
Cc1ccc(C2=Nc3ccccc3N=C(c3ccco3)C2)c(O)c1	-7	-4	i	72*	·	i
SMILES	XBP1 UPR activ	UPR CHOP act	ANO1 block	CHOP inhibitor	Lipid droplet	TMEM16A act
O=C(N/N=C/c1sc(N2CCOCC2)nc1-c1ccccc1)c1ccccc1O	4	12	100*	0	5	i
Cc1ccc(NC(=O)c2ncn(CC(=O)NCc3ccccc3)n2)cc1C	3	7	·	·	·	·
Cc1nnc(SCC(=O)Nc2sc3c(c2C#N)CCCCC3)n1N	-4	1	i	9	0	i
Fc1ccc(C(c2ccc(F)cc2)N2CCN(C/C=C/c3ccccc3)CC2)cc1	-5	-1	i	84*!	-5	i
O=C(CSc1ncc(-c2ccccc2)n1C1CCCC1)N1CCc2ccccc21	1	1	i	75*	·	i
Cc1ccc2c(c1)C(=O)C(=O)N2CCCOc1ccccc1C	25	4	i	62	2	i
Cc1ccc2cc(CCNC(=O)Cc3cccs3)c(=O)[nH]c2c1	-2	1	i	-1	18	i
Cc1ccc(Cl)cc1NC(=O)c1cc2ccccc2cc1O	2	26	i	82*	-26	i
CCOC(=O)C1CCCCN1Cc1ccc(OC)c(OC)c1 (stereo not given)	2	1	i	26	2	i
Cn1nc(C(=O)NNC(=O)C(CCC(N)=O)NS(=O)(=O)c2ccc(Cl)cc2)c2ccccc2c1=O (stereo not given)	-3	1	·	·	·	i
CCNC(=S)N(Cc1ccc2c(c1)OCO2)C1CC(=O)N(c2ccc(F)cc2)C1=O (stereo not given)	-4	-1	i	73*	-4	i
CC(C)C[C@H](NC(=O)NCc1ccc(F)cc1)C(=O)O	-1	3	i	-10	20	i
COc1cccc(C(=O)N2CCN(Cc3ccccc3C(F)(F)F)CC2)c1	-1	0	i	71*	·	i
COc1cc(CNC(=O)c2ccc3oc(C(C)C)nc3c2)cc(OC)c1	-3	2	i	·	31	i
COc1cccc(NC(=O)c2cc3ccccc3oc2=O)c1	-10	-6	i	·	1	i
Cc1ccc(S(=O)(=O)NC(=O)c2ccc(-c3ccc(-c4ccccc4)cc3)o2)c(C)c1	-2	-2	100*	16	7	·
O=C(CCl)c1ccc2c(c1)CCN2C(=O)C1CC1	-11	-9	i	109*	12	·
Cc1cc(OCC(=O)NNC(=S)NC(=O)c2ccc(Br)o2)ccc1Cl	-4	0	25*	·	4	-4.6*
Cc1cccc(Nc2cc(C)c3c(O)cccc3n2)c1C	14	4	i	49	-38	i
O=C(NCc1ccc(Cl)cc1)[C@@H]1CCCN1S(=O)(=O)c1ccc(Cl)cc1	-2	-1	·	·	·	i
COc1ccc(N2CCC(CNS(=O)(=O)c3cccc(C(F)(F)F)c3)C2)cc1 (stereo not given)	-6	-3	i	74*	-2	i
Cc1cc(C)c2c(=O)[nH]c(SCc3ccc([N+](=O)[O-])cc3)nc2n1	0	-1	i	5	1	i
CCOC(=O)C(NC(=O)c1cccc(Cl)c1)(OCc1ccc(F)cc1)C(F)(F)F (stereo not given)	-1	0	i	57	64*	i
NS(=O)(=O)c1ccc(N2CCCC2=O)c([N+](=O)[O-])c1	0	0	i	-12	4	-4.9*
Cn1c(NCc2ccco2)nc2c1c(=O)n(Cc1ccc(Br)cc1)c(=O)n2C	-8	-1	i	89*	-34	i

High-throughput results from PubChem.
